Series [1] can be described thus: Selectivity index, ratio of growth inhibition of Trypanosoma cruzi Tulahuen 2 epimastigotes at 25 uM to hemolysis of human erythrocytes at 25 uM. In short, it runs like this: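 This is a ratio of two values. One is the % epimastigote growth inhibition (A590, day 5 versus day 0, against a DMSO control). The other is the % erythrocyte lysis (A405 after 24 h at 37 °C, relative to water lysis). Both are measured at the same compound concentration.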

Series [2] can be described thus: Toxicity in human erythrocytes assessed as hemolysis at 25 uM after 24 hrs by spectrophotometry. It counts as cell-based, Erythrocyte. As to conditions: read-out: Activity. A digest of the protocol: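 Citrated human blood was washed repeatedly in ice-cold PBS and made into a 2% w/v suspension. It was mixed 1:1 with compound in PBS and incubated 24 h at 37 °C. Supernatant hemoglobin was read at 405 nm. Percent hemolysis = (A at 24 h − A at 0 h) / water-lysis A × 100. Water gave 100% lysis, PBS served as negative control. Run in quintuplicate.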

Series [3] has as its system Trypanosoma cruzi. The series can be described thus: Antitrypanosomal activity against Trypanosoma cruzi Tulahuen 2 epimastigotes assessed as inhibition of parasite growth at 25 uM after 5 days by spectrophotometric analysis. It counts as functional. As to conditions: Tulahuen 2, 120 h, read-out: GI. A digest of the protocol: (§1)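 Tulahuen 2 epimastigotes were grown in BHI-Tryptose with 5% fetal calf serum at 28 °C, harvested in late log phase and seeded at 2 × 10^6/mL. Compound came from DMSO stock (final DMSO ≤1%, vehicle control). A590 was read at day 0 and day 5, and % inhibition was taken against the control. IC50 was the concentration halving control absorbance. Values are the mean of three experiments.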

Series [4] relates to Trypanosoma cruzi. Nature of the series: Antitrypanosomal activity against Trypanosoma cruzi Tulahuen 2 epimastigotes assessed as inhibition of parasite growth after 5 days by spectrophotometric analysis. The class given is functional, organism-based. As to conditions: Tulahuen 2, 120 h. A digest of the protocol:
as §1

Series [5] has as its target Cruzipain (Trypanosoma cruzi) (UniProt P25779). The series can be described thus: Inhibition of Trypanosoma cruzi cruzipain using Z-Phe-Arg-AMC as substrate at 100 uM preincubated for 5 mins before substrate addition measured after 10 mins by spectrofluorometry. A digest of the protocol:
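Cruzipain was preincubated 5 min at room temperature with compound in 50 mM PBS pH 7.3 or acetate buffer pH 5.3 containing 5 mM DTT. Z-Phe-Arg-AMC was then added. Fluorescence (ex 380/em 460 nm) was followed 10 min at room temperature. Final DMSO was ≤10%, the solvent-only control was used, and a reference thiosemicarbazone inhibitor was included. Values are means of at least three experiments.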

The term IC50 denotes the concentration that inhibits the measured activity by half. A word on the inhibition: it is the percentage by which the read-out fell short of the control.

Sequence of Cruzipain (Trypanosoma cruzi) (P25779 123-467 limits assumed): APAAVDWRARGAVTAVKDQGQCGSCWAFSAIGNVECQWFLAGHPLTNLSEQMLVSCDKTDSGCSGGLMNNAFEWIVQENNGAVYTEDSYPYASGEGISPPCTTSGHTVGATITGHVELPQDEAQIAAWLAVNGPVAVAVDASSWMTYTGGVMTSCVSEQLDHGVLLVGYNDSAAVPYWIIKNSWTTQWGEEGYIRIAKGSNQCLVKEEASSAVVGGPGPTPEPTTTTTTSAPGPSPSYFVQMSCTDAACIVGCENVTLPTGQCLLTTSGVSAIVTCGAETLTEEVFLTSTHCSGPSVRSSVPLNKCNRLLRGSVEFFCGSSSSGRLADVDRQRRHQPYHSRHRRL

Consider `COc1ccc2c(c1)CC/C2=N\NC(N)=S`, for which the Ratio in series [1] was determined as 115.1. Moreover, the hemolysis at 24 h, 25 µM in series [2] was determined as 0.8%. In the series on Trypanosoma cruzi [3], the inhibition of growth at 25 µM was found to be 92.1%. For the same compound, in the series on Trypanosoma cruzi [4], the IC50 was 7.5 µM.
For the compound `NC(=S)N/N=C1\CCc2cc(Br)ccc21`, in series [1], the Ratio came to 41.2. In series [2], the hemolysis at 24 h, 25 µM turned out to be 2.4%. Besides, in the series with Trypanosoma cruzi [3], the inhibition of growth at 25 µM was 98.8%. For the same compound, the IC50 with Trypanosoma cruzi [4] worked out at 2.3 µM.
On the same counts, the results for `NC(=S)N/N=C1\CCc2cc(Cl)ccc21` are 170, 0.1%, 1.7% and greater than 50 µM.
Taken in the same sequence, the figures for `Cc1cc(Br)c(C)c2c1/C(=N/NC(N)=S)CC2` were 21.2, 2.4%, 51% and 25 µM.
On to `COc1cc2c(cc1OC)/C(=N/NC(=S)Nc1ccccc1)CC2`, for which, in series [1], the Ratio turned out to be 168.8. This compound yielded an inhibition in series [5] of 0%. The hemolysis at 24 h, 25 µM in series [2] amounted to 0.4%. Also, the inhibition of growth at 25 µM with Trypanosoma cruzi [3] turned out to be 67.5%. Further, in the series on Trypanosoma cruzi [4], the IC50 stood at 1 µM.
With `NC(=S)N/N=C1\CCc2ccc([N+](=O)[O-])cc21`, in series [1], the Ratio is listed as 310. This compound gave an inhibition in series [5] of 24%. The hemolysis at 24 h, 25 µM in series [2] was determined as 0.1%. For the same compound, in the series with Trypanosoma cruzi [3], the inhibition of growth at 25 µM was found to be 3.1%. Also, the half-inhibitory concentration (IC50) with Trypanosoma cruzi [4] is greater than 50 µM.
On the same counts, the results for `COc1cc2c(cc1OC)/C(=N/NC(N)=S)CC2` are 190, 1.7%, 0.1%, 19% and greater than 50 µM.
Turning to `COc1cc2c(cc1OC)/C(=N/NC(=S)Nc1ccc(Cl)cc1)CC2`, the Ratio in series [1] amounted to 770. Further, the inhibition in series [5] came out at 67%. Besides, in series [2], the hemolysis at 24 h, 25 µM turned out to be 0.1%. The inhibition of growth at 25 µM in the series with Trypanosoma cruzi [3] worked out at 77%. Further, in the series with Trypanosoma cruzi [4], the half-maximal inhibitory concentration (IC50) amounted to 1 µM.
Turning to `S=C(N/N=C1\CCc2ccccc21)Nc1ccccc1`, the Ratio in series [1] is listed as 25.8. Moreover, the hemolysis at 24 h, 25 µM in series [2] is 2.7%. The inhibition of growth at 25 µM in the series on Trypanosoma cruzi [3] turned out to be 69.6%. Also, the IC50 in the series on Trypanosoma cruzi [4] is 7.7 µM.
Taken in the same sequence, the figures for `C[C@@H]1[C@H](O)[C@@H](C)/C=C/C=C/C=C/C=C/C=C/C=C/C=C/[C@H](O[C@@H]2O[C@H](C)[C@@H](O)[C@H](N)[C@@H]2O)C[C@@H]2O[C@](O)(C[C@@H](O)C[C@@H](O)[C@H](O)CC[C@@H](O)C[C@@H](O)CC(=O)O[C@H]1C)C[C@H](O)[C@H]2C(=O)O` [AMPHOTERICIN B] were 1, 100%, 100% and 0.152 µM.
On the same counts, the results for `Cc1cc2c(c(C)c1Cl)/C(=N/NC(N)=S)CC2` are 5.1, 2.8%, 14.4% and greater than 50 µM.
Regarding `COc1ccc2c(c1)/C(=N/NC(N)=S)CC2`, the Ratio in series [1] is 13.3. Further, the inhibition in series [5] stood at 0%. In addition, the hemolysis at 24 h, 25 µM in series [2] is 7.5%. In the series on Trypanosoma cruzi [3], the inhibition of growth at 25 µM was 100%. Also, the concentration for half-maximal inhibition (IC50) with Trypanosoma cruzi [4] is 7.5 µM.
On the same counts, the results for `COc1cccc2c1CC/C2=N\NC(N)=S` are 84.2, 9.8%, 1%, 84.2% and 6.2 µM.
As to `S=C(N/N=C1\CCc2ccccc21)Nc1ccc(Cl)cc1`, the Ratio in series [1] is recorded as 508. In series [2], the hemolysis at 24 h, 25 µM came out at 0.1%. Also, in the series with Trypanosoma cruzi [3], the inhibition of growth at 25 µM was determined as 50.8%. For the same compound, in the series on Trypanosoma cruzi [4], the IC50 was found to be 25 µM.
On the same counts, the results for `NC(=S)N/N=C1\CCc2cc(F)ccc21` are 421, 0.2%, 84.2% and 8.3 µM.
Take `CC1CS(=O)(=O)CCN1/N=C/c1ccc([N+](=O)[O-])o1` (centres undefined) [NIFURTIMOX]: the inhibition of growth at 25 µM in the series with Trypanosoma cruzi [3] is 100%.
`Cc1ccc(NC(=S)N/N=C2\CCc3ccccc32)cc1`: the Ratio in series [1] came to 47.5. For the same compound, in series [2], the hemolysis at 24 h, 25 µM came out at 1.6%. Further, the inhibition of growth at 25 µM with Trypanosoma cruzi [3] was 76%. Besides, in the series on Trypanosoma cruzi [4], the 50% inhibitory concentration (IC50) came to 5.9 µM.
On the same counts, the results for `Cc1cc(C)c2c(c1Br)CC/C2=N\NC(N)=S` are 12.9, 7.7%, 100% and 5.7 µM.
On the same counts, the results for `Cc1cc2c(c(C)c1Cl)CC/C2=N\NC(N)=S` are 837, 0.1%, 83.7% and 7.8 µM.
`Cc1ccc2c(c1)CC/C2=N\NC(N)=S`: the Ratio in series [1] is 200. The hemolysis at 24 h, 25 µM in series [2] stood at 0.5%. Moreover, the inhibition of growth at 25 µM in the series with Trypanosoma cruzi [3] was found to be 100%. Moreover, the IC50 in the series on Trypanosoma cruzi [4] was found to be 3.6 µM.
In the case of `CC/C(=N\N=C(\N)S)c1cccc(Br)c1`, the inhibition in series [5] turned out to be 100%.
Consider `COc1cc2c(cc1OC)/C(=N/NC(=S)Nc1ccc(C)cc1)CC2`, for which, in series [1], the Ratio is given as 18.5. The hemolysis at 24 h, 25 µM in series [2] worked out at 4.2%. Further, the inhibition of growth at 25 µM with Trypanosoma cruzi [3] was 77.7%. The IC50 in the series with Trypanosoma cruzi [4] came to 3 µM.
On the same counts, the results for `NC(=S)N/N=C1\CCc2ccccc21` are 404, 0.2%, 80.8% and 18.6 µM.
On the same counts, the results for `Cc1cccc2c1CC/C2=N\NC(N)=S` are 985, 0.1%, 98.5% and 4 µM.
Take `Cc1cc(C)c2c(c1)CC/C2=N\NC(N)=S`: in series [1], the Ratio is 665. Further, the hemolysis at 24 h, 25 µM in series [2] was found to be 0.1%. Also, the inhibition of growth at 25 µM in the series with Trypanosoma cruzi [3] was found to be 66.5%. The IC50 with Trypanosoma cruzi [4] stood at 4.3 µM.
Turning to `COc1ccc2c(c1OC)CC/C2=N\NC(N)=S`, the Ratio in series [1] was 989. In series [5], this compound returned an inhibition of 61%. Also, in series [2], the hemolysis at 24 h, 25 µM was 0.1%. Besides, the inhibition of growth at 25 µM in the series with Trypanosoma cruzi [3] is 98.9%. Besides, the IC50 with Trypanosoma cruzi [4] was determined as 1.8 µM.
Consider `NC(=S)N/N=C1\CCc2c1cccc2[N+](=O)[O-]`, for which, in series [1], the Ratio stood at 4.9. Besides, the hemolysis at 24 h, 25 µM in series [2] amounted to 4.5%. In addition, the inhibition of growth at 25 µM with Trypanosoma cruzi [3] came out at 22%. For the same compound, the IC50 in the series with Trypanosoma cruzi [4] was greater than 50 µM.
